{"data": "Measured values pooled from the literature", "cell line": "HCT-116", "effect on": "cell growth or viability", "note": "Each line is one published result; the experiments were not run side by side. pIC50: −log10 of the molar value."}
{"SMILES": "CN[C@@H]1C[C@H]2O[C@@](C)([C@@H]1OC)n1c3ccccc3c3c4c(c5c6ccccc6n2c5c31)C(=O)NC4", "assay": "MTT", "quantity": "pIC50", "result": 7.82}
{"SMILES": "COc1ccc2[nH]cc(CCNc3nccc(Nc4cccc5c4ccn5C)n3)c2c1", "assay": "fluorescence", "setting": "72 h", "quantity": "pIC50", "result": 8.04}
{"SMILES": "N.N.[Cl][Pt][Cl]", "setting": "48 h", "quantity": "pIC50", "result": 4.79}
{"SMILES": "CC1=C(O)C(=O)C=C2C1=CC=C1[C@@]2(C)CC[C@@]2(C)[C@@H]3C[C@](C)(C(=O)O)CC[C@]3(C)CC[C@]12C", "assay": "MTT", "setting": "48 h", "quantity": "pIC50", "result": 6.37}
{"SMILES": "N.N.[Cl][Pt][Cl]", "assay": "MTS", "setting": "72 h", "quantity": "pIC50", "result": 4.38}
{"SMILES": "COc1cc2c3c(n(CCCN4CCOCC4)c(=O)c2cc1OC)-c1cc2c(cc1C3=O)OCO2", "setting": "72 h", "quantity": "IC50", "result": "0.618 µg/mL"}
{"SMILES": "CC[C@@]1(OC(=O)[C@@H](N)C(C)C)C(=O)OCc2c1cc1n(c2=O)Cc2cc3cc4c(cc3nc2-1)OCO4", "assay": "MTT", "quantity": "pIC50", "result": 7.34}
{"SMILES": "CC1=C(O)C(=O)C=C2C1=CC=C1[C@@]2(C)CC[C@@]2(C)[C@@H]3C[C@](C)(C(=O)OCCCn4cc(C=O)c5ccccc54)CC[C@]3(C)CC[C@]12C", "assay": "MTT", "setting": "48 h", "quantity": "pIC50", "result": 6.24}
{"SMILES": "CSC(=NNC(=O)c1ccc(Cl)c(Cl)c1)SC", "assay": "MTT", "setting": "5 days", "quantity": "pIC50", "result": 4.55}
{"SMILES": "CC[C@@]1(OC(=O)Cc2c(C)n(C(=O)c3ccc(Cl)cc3)c3ccc(OC)cc23)C(=O)OCc2c1cc1n(c2=O)Cc2cc3cc4c(cc3nc2-1)OCO4", "assay": "MTT", "quantity": "pIC50", "result": 7.34}
{"SMILES": "N.N.[Cl][Pt][Cl]", "assay": "SRB", "quantity": "pIC50", "result": 5.28}
{"SMILES": "CC[C@@]1(O)C(=O)OCc2c1cc1n(c2=O)Cc2cc3cc4c(cc3nc2-1)OCO4", "assay": "MTT", "setting": "72 h", "quantity": "pIC50", "result": 7.85}
{"SMILES": "CSC(=NNC(=O)c1ccc(O)cc1)SC", "assay": "MTT", "setting": "5 days", "quantity": "pIC50", "result": "< 4.00"}
{"SMILES": "CC[C@@]1(OC(=O)[C@@H](N)CCSC)C(=O)OCc2c1cc1n(c2=O)Cc2cc3cc4c(cc3nc2-1)OCO4", "assay": "MTT", "quantity": "pIC50", "result": 7.25}
{"SMILES": "COc1ccc2c(c1)[nH]c1c(C)nccc12", "assay": "MTT", "setting": "72 h", "quantity": "pIC50", "result": 4.60}
{"SMILES": "CC[C@@]1(OC(=O)[C@@H](N)CCCCN)C(=O)OCc2c1cc1n(c2=O)Cc2cc3cc4c(cc3nc2-1)OCO4", "assay": "MTT", "quantity": "pIC50", "result": 7.55}
{"SMILES": "O=c1ccc2cc3ccoc3cc2o1", "assay": "WST-1", "setting": "48 h", "quantity": "pIC50", "result": 4.58}
{"SMILES": "CCC1(OC(=O)C(C)c2ccc3cc(OC)ccc3c2)C(=O)OCc2c1cc1n(c2=O)Cc2cc3cc4c(cc3nc2-1)OCO4 (stereo not shown)", "assay": "MTT", "quantity": "pIC50", "result": 5.63}
{"SMILES": "O=c1ccc2ccc3occc3c2o1", "assay": "WST-1", "setting": "48 h", "quantity": "pIC50", "result": 5.06}
